# Measured values: ChEMBL document CHEMBL1772999, “Synthesis and biological evaluation of 2,4,5-substituted pyrimidines as a new class of tubulin polymerization inhibitors” (J Med Chem, 2011)
# The source made the active and inactive calls. The calls are words filed in the database; no cut-off is given here.
# Columns and labels:
# Bel-7402 = test: Antiproliferative activity against human Bel7402 cells after 72 hrs by sulforhodamine B assay; assay type: functional, cell-based; details: Bel-7402, 72 h
# Method in brief: (§1)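 SRB survival assay: cells seeded in 96-well plates, exposed to a range of compound concentrations for 72 h, fixed with 10% TCA 1 h at 4 °C, stained with 0.4% (w/v) SRB 20 min at room temperature, washed with 1% acetic acid, dye solubilized in 10 mM Tris, absorbance at 510 nm.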
# Tubulin = Tubulin (Sus scrofa, UniProt P02554+P02550); test: Inhibition of pig brain tubulin polymerization by spectrophotometry
# Method in brief: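 Pig brain microtubule protein from three assembly/disassembly cycles, tubulin purified by phosphocellulose chromatography. Polymerization in PEM buffer (100 mM PIPES, 1 mM EGTA, 1 mM MgCl2) with 1 mM GTP and 5% glycerol at 37 °C, followed by light scattering at 340 nm.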
# HT-29 = test: Antiproliferative activity against human HT-29 cells after 72 hrs by sulforhodamine B assay; assay type: functional, cell-based; details: HT-29, 72 h; method in brief: as §1
# A-431 = test: Antiproliferative activity against human A431 cells after 72 hrs by sulforhodamine B assay; assay type: functional, cell-based; details: A-431, 72 h; method in brief: as §1
# SK-OV-3 = test: Antiproliferative activity against human SKOV3 cells after 72 hrs by sulforhodamine B assay; assay type: functional, cell-based; details: SK-OV-3, 72 h; method in brief: as §1
# NCI-H460 = test: Antiproliferative activity against human NCI-H460 cells after 72 hrs by sulforhodamine B assay; assay type: functional, cell-based; details: NCI-H460, 72 h; method in brief: as §1
# A549 = test: Antiproliferative activity against human A549 cells after 72 hrs by sulforhodamine B assay; assay type: functional, cell-based; details: A549, 72 h; method in brief: as §1
# KB = test: Cell cycle arrest in human KB cells assessed as accumulation of cells at G2/M phase after 24 hrs by propidium iodide-based FACScan; assay type: functional
# Method in brief: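 Subconfluent KB cells exposed to a range of concentrations for 24 h. Adherent plus detached cells collected by trypsinization, fixed overnight in 70% ethanol, stained 30 min at 37 °C with propidium iodide 50 μg/mL plus DNase-free RNase A 50 μg/mL. 10000 cells per group analyzed by flow cytometry.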
# Tubulin (Sus scrofa) = Tubulin (Sus scrofa) (UniProt P02554+P02550); test: Displacement of colchicine from pig brain tubulin at 25 uM after 60 mins by fluorescence assay
# Method in brief: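 Tubulin (3 μM) preincubated with colchicine (3 μM) 30 min at 37 °C, then compound added (0–25 μM). Fluorescence spectra (excitation 365 nm, emission 435 nm) recorded after 60 min at 37 °C, buffer blank subtracted.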
# Tubulin (Sus scrofa), sequence (P02550 whole entry, looked up): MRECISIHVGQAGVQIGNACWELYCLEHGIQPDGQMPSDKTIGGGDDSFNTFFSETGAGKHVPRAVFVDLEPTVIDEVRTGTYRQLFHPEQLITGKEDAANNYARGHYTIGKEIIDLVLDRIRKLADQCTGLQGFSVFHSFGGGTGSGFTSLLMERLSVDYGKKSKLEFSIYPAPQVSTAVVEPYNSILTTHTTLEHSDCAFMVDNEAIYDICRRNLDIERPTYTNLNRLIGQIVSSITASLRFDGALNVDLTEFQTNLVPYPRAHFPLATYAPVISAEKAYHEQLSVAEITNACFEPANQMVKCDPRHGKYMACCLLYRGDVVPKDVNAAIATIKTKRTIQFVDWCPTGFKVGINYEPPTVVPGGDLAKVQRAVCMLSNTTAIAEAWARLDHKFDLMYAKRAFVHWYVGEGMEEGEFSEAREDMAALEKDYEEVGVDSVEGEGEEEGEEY
# Tubulin (Sus scrofa), sequence (P02554 whole entry, looked up): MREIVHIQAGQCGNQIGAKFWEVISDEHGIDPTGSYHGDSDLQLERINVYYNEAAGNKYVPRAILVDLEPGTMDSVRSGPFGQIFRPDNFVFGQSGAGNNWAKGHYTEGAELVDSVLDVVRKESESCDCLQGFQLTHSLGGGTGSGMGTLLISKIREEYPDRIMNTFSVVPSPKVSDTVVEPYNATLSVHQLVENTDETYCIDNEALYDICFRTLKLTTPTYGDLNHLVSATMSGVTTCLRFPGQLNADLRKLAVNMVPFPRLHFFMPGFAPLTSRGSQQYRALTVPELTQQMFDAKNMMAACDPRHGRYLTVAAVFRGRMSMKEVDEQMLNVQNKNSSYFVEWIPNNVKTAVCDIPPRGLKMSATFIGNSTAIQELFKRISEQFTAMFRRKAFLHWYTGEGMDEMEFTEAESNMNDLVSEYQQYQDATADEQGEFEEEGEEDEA
SMILES,IC50 (Bel-7402),IC50 (Tubulin),IC50 (HT-29),IC50 (A-431),IC50 (SK-OV-3),IC50 (NCI-H460),IC50 (A549),EC50 (KB),Activity (Tubulin (Sus scrofa))
CCn1ccc2cc(-c3cnc(N)nc3-c3cc(OC)c(OC)cc3O)ccc21,> 10000 nM,> 50000 nM,–,–,–,–,–,–,–
Nc1ncc(-c2ccc(CN3CCOCC3)cc2)c(-c2ccccc2O)n1,> 10000 nM,> 50000 nM,–,–,–,–,–,–,–
CCN(C)c1ccc(-c2cnc(N)nc2-c2ccccc2O)cc1,–,2350 nM,–,–,–,–,–,–,–
Nc1ncc(-c2ccc(N3CCOCC3)cc2)c(-c2ccccc2O)n1,> 10000 nM,> 50000 nM,–,–,–,–,–,–,–
Nc1ncc(-c2ccc(CN3CCCCC3)cc2)c(-c2ccccc2O)n1,> 10000 nM,> 50000 nM,–,–,–,–,–,–,–
CCN(CC)c1ccc(-c2cnc(N)nc2-c2ccccc2O)cc1,100 nM,5570 nM,95.4 nM,76.6 nM,171 nM,57 nM,241 nM,–,–
Nc1ncc(-c2ccc(N3CCCC3)cc2)c(-c2ccccc2O)n1,> 10000 nM,> 50000 nM,–,–,–,–,–,–,–
CCn1ccc2cc(-c3cnc(N)nc3-c3cc(OC)ccc3O)ccc21,> 10000 nM,> 50000 nM,–,–,–,–,–,–,–
CN1CCN(Cc2ccc(-c3cnc(N)nc3-c3ccccc3O)cc2)CC1,> 10000 nM,> 50000 nM,–,–,–,–,–,–,–
COc1cc2c(c(OC)c1OC)-c1ccc(OC)c(=O)cc1[C@@H](NC(C)=O)CC2 [COLCHICINE],40 nM,–,21.9 nM,53.2 nM,71.2 nM,50.6 nM,37 nM,10 nM,–
CCn1ccc2cc(-c3cnc(N)nc3-c3ccccc3O)ccc21,16 nM,790 nM,28.2 nM,20.3 nM,32 nM,19 nM,62 nM,20 nM,Active
Cn1ccc2cc(-c3cnc(N)nc3-c3ccccc3O)ccc21,50 nM,920 nM,30.8 nM,21.7 nM,69.2 nM,20.5 nM,48.2 nM,–,–
CC(C)n1ccc2cc(-c3cnc(N)nc3-c3ccccc3O)ccc21,80 nM,5000 nM,918 nM,760 nM,760 nM,485 nM,1310 nM,–,–
CCn1ccc2cc(-c3cnc(N)nc3-c3ccccc3O)cnc21,1000 nM,> 50000 nM,–,–,–,–,–,–,–
Nc1ncc(-c2ccc3[nH]ccc3c2)c(-c2ccccc2O)n1,> 10000 nM,> 50000 nM,–,–,–,–,–,–,–
CCn1ccc2ccc(-c3cnc(N)nc3-c3ccccc3O)cc21,> 10000 nM,> 50000 nM,–,–,–,–,–,–,–
Nc1ncc(-c2ccc(N3CCCCC3)cc2)c(-c2ccccc2O)n1,> 10000 nM,> 50000 nM,–,–,–,–,–,–,–
CC(=O)O[C@H]1C(=O)[C@@]2(C)[C@H]([C@H](OC(=O)c3ccccc3)[C@]3(O)C[C@H](OC(=O)[C@H](O)[C@@H](NC(=O)c4ccccc4)c4ccccc4)C(C)=C1C3(C)C)[C@]1(OC(C)=O)CO[C@@H]1C[C@@H]2O [PACLITAXEL],–,–,6.1 nM,9.2 nM,14.5 nM,14.6 nM,–,2 nM,–
CCn1ccc2cc(-c3cnc(N)nc3-c3ccc(OC)c(OC)c3O)ccc21,> 10000 nM,> 50000 nM,–,–,–,–,–,–,–
CCC1=C[C@@H]2CN(C1)Cc1c([nH]c3ccccc13)[C@@](C(=O)OC)(c1cc3c(cc1OC)N(C)[C@H]1[C@@](O)(C(=O)OC)[C@H](OC(C)=O)[C@]4(CC)C=CCN5CC[C@]31[C@@H]54)C2 [VINORELBINE],–,–,11.9 nM,60 nM,26.7 nM,43.7 nM,64.6 nM,6 nM,inactive
CCn1ccc2cc(-c3cnc(N)nc3-c3ccc(OC)cc3O)ccc21,> 10000 nM,> 50000 nM,–,–,–,–,–,–,–
CN1CCN(c2ccc(-c3cnc(N)nc3-c3ccccc3O)cc2)CC1,> 10000 nM,> 50000 nM,–,–,–,–,–,–,–
CCn1ccc2cc(-c3cnc(N)nc3-c3cc(F)ccc3O)ccc21,10 nM,800 nM,41.8 nM,45.4 nM,56.1 nM,25.8 nM,70.4 nM,–,–
CN(C)Cc1ccc(-c2cnc(N)nc2-c2ccccc2O)cc1,> 10000 nM,> 50000 nM,–,–,–,–,–,–,–
CCn1ccc2c(-c3cnc(N)nc3-c3ccccc3O)cccc21,1000 nM,> 50000 nM,–,–,–,–,–,–,–
